From ChEMBL document CHEMBL1129991, “Inhibition of uridine phosphorylase. Synthesis and structure-activity relationships of aryl-substituted 1-((2-hydroxyethoxy)methyl)-5-(3-phenoxybenzyl)uracil” (J Med Chem, 1997)

Test: Tested for inhibition of Uridine Phosphorylase (UrdPase) in murine liver
Procedure, shortened: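 Mouse liver enzyme in a radiochemical assay: [2-¹⁴C]uridine (170 µM, 7.1 µCi/µmol) converted to [2-¹⁴C]uracil in 20 mM potassium phosphate pH 8.0, 1 mM EDTA, 1 mM dithiothreitol, with or without inhibitor. Incubated 30 min at 37 °C, stopped by heating 1 min at 100 °C. Uridine and uracil separated by TLC. Enzyme amount set to give 10% conversion uninhibited.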

| IC50 [nM] | SMILES |
| --- | --- |
| 32 | O=c1[nH]c(=O)n(COCCO)cc1Cc1cccc(Oc2cccc(C(F)(F)F)c2)c1 |
| 31 | COc1cccc(Oc2cccc(Cc3cn(COCCO)c(=O)[nH]c3=O)c2)c1 |
| 210 | COc1ccc(Oc2cccc(Cc3cn(COCCO)c(=O)[nH]c3=O)c2)cc1 |
| 98 | O=c1[nH]c(=O)n(COCCO)cc1Cc1cccc(Oc2ccc(F)cc2)c1 |
| 1.4 | O=c1[nH]c(=O)n(COC(CO)CO)cc1Cc1cccc(Oc2cccc(Cl)c2)c1 |
| 14 | O=c1[nH]c(=O)n(COCCO)cc1Cc1cccc(Oc2ccccc2)c1 |
| 13 | Cc1cccc(Oc2cccc(Cc3cn(COCCO)c(=O)[nH]c3=O)c2)c1 |
| 22 | O=c1[nH]c(=O)n(COC(CO)CO)cc1Cc1cccc(Oc2ccc(F)cc2)c1 |
| 8.2 | O=c1[nH]c(=O)n(COC(CO)CO)cc1Cc1cccc(Oc2cccc(F)c2)c1 |
| 5.9 | N#Cc1cccc(Oc2cccc(Cc3cn(COCCO)c(=O)[nH]c3=O)c2)c1 |
| 84 | O=c1[nH]c(=O)n(COCCO)cc1Cc1cccc(Oc2ccc(Cl)cc2)c1 |
| 15 | O=c1[nH]c(=O)n(COCCO)cc1Cc1cccc(Oc2cccc(Cl)c2)c1 |
| 14 | O=c1[nH]c(=O)n(COCCO)cc1Cc1cccc(Oc2cccc(F)c2)c1 |
| 10 | O=c1[nH]c(=O)n(COC(CO)CO)cc1Cc1cccc(Oc2ccccc2)c1 |
